# Screens: PubChem BioAssay, several laboratories
# pCIP destab: compounds decreasing mouse p/CIP protein stability | Q05BA5 | F442A p/CIP-EGFP cells, EGFP fluorescence, 16 h | decrease of EGFP signal, % at 10 µM | actives 0.01% (n = 290,000) | AID 1984;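 active = EGFP signal decrease of at least 30% at 10 µM or well 3 SD below plate mean, unless failing retest; inactive = the rest, including hits failing retest or dose response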
# PP1 counter: blocks human PP1-alpha phosphatase, a PP5 counter-screen; actives 0.9% (n = 320,000); P62136; purified PP1alpha, OMFP fluorescence; inhibition, % at 6.7 µM;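 active = inhibition above the mean inhibition of all tested compounds plus 3 SD, computed separately for each screening campaign, cut at about 15% in these data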
# T cruzi repl: blocks replication of Trypanosoma cruzi. T. cruzi beta-gal in NIH3T3, luminescence, 90 h. inhibition, % (concentration not given with the values). actives 1.4% (n = 300,000). AID 1885;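 active = mean inhibition across valid replicates above about 55%, limit read from the data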;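 also: signal also drops with host cell toxicity which is not excluded here; 0% = plate median of DMSO wells and 100% = zero luminescence signal; higher percent means less beta-gal luminescence so fewer parasites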
#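 System: mouse NIH/3T3 fibroblasts infected with β-gal-expressing T. cruzi Tulahuen C4 / Input: NIH/3T3 cells, 5,000 per well / Buffer or medium: Low-serum DMEM with 2% FBS / Probe or stimulus: 5000 reporter trypomastigotes per well / Schedule: ≥90 h infection period, 3 h prior cell attachment / Measured by: GalScreen luminescence, 60 min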
# AI-2 QS mod: Vibrio harveyi AI-2 quorum sensing modulation; AID 2094; Vibrio harveyi JMH597 AI-2 luminescence/OD600 ratio, 9 h; hits give low values; strain lacks LuxN and CqsS sensors; 0 = neutral-control median; activity change, % at 7.5 µM; actives 0.4% (n = 300,000); in the data active = activity change below about -75%, passing the limit was not always enough;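 also: luminescence divided by OD600 gain over 9 h not by final OD600 alone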
# UBC13 inh: inhibitors of human UBC13 polyubiquitin chain formation; TR-FRET; inhibition, % at 20 µM; actives 0.47% (n = 330,000); AID 485273; in the data active = inhibition above about 45%, passing the limit was not always enough
# Target sequence (P61088 whole entry, looked up): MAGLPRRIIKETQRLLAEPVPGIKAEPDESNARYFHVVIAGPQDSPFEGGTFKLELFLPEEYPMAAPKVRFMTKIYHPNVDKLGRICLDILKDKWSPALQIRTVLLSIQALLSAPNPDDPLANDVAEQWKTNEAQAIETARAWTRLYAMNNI
# Casp3 UBC13 ctr: inhibits human caspase-3 in UBC13 counter-screen; shares compounds with UBC13 inh; Recombinant caspase-3, Caspase-Glo 3/7 luminescence, 60 min; inhibition, % at 20 µM; actives 4% (n = 1,400); AID 488856;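 active = mean inhibition across replicates above about 26%, limit read from the data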;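 also: plate controls were DMSO with caspase-3 for no effect and DMSO wells lacking enzyme for full effect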
# Target sequence (P42574 whole entry, looked up): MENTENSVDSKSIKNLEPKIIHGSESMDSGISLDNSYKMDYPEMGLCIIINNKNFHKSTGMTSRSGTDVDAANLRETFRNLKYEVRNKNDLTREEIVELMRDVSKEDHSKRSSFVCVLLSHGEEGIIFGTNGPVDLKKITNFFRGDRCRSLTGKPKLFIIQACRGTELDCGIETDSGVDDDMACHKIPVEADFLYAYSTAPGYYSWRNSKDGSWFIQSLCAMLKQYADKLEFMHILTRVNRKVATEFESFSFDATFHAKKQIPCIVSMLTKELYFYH
# UBC13 confirm: human UBC13 polyubiquitin inhibition, confirmed | shares compounds with UBC13 inh | UBC13 polyubiquitination, TR-FRET, biochemical | inhibition, % at 10 µM | actives 68% (n = 1,400) | AID 488859; in the data active = inhibition above about 45%
# * hit, by the source's call; ? = inconclusive; nt = no result shown. Sampled rows, rich in hits. Any-hit rate of the full collection: about 2.8%.
SMILES,pCIP destab,PP1 counter,T cruzi repl,AI-2 QS mod,UBC13 inh,Casp3 UBC13 ctr,UBC13 confirm
CCc1nnc(NC(=O)CCC(=O)N2CCN(c3cc(Cl)ccc3C)CC2)s1,-7,1,-11,20,4,nt,nt
CCN1CCN(CCCNC(=O)c2ccc3c(c2)N(Cc2ccccc2)CCS3)CC1,-3,-3,21,-3,26,nt,nt
COc1ccc2nc(C)cc(N/N=C/c3ccccc3)c2c1,nt,3,nt,nt,53*,6,49*
Cc1cc(C)nc(N(C#N)CCOc2ccc(Cl)cc2)n1,6,3,-2,47,4,nt,nt
COc1ccc(OC)c(CNC(=O)CCSCc2ccc(F)cc2Cl)c1,6,-4,8,27,5,nt,nt
CCCS(=O)(=O)c1ncc(Cl)c(C(=O)Nc2ccc(S(=O)(=O)Nc3ncccn3)cc2)n1,5,3,-3,-2,53*,-2,50*
O=c1c2sccc2[nH]c(=S)n1-c1ccccc1,-4,-6,-10,25,65*,2,?
CCCN1CCN(C(=O)C2CCN(c3ncnc4c3nc3n4CCCCC3)CC2)CC1,6,1,-8,nt,77*,-1,94*
O=S(=O)(NC(=S)NC1CCCCC1)c1ccc(Br)cc1,-15,-1,-18,40,-5,nt,nt
COc1cccc(CN(C)CC(=O)NC(=O)NCc2ccco2)c1,2,1,-5,21,-1,nt,nt
O=C(NCCCN1CCN(c2ccccc2)CC1)C1CCCN(c2ncnc3c2nc2n3CCCCC2)C1 (stereo unspecified),0,-2,24,12,80*,-5,101*
CCN(CC)CCNc1ncnc2c1sc1nc(N3CCOCC3)c3c(c12)CCCC3,2,0,26,-19,69*,-2,84*
CC1Cc2ccccc2N1C(=O)COC(=O)c1ccc([N+](=O)[O-])o1 (stereo unspecified),nt,nt,nt,nt,45,nt,nt
O=C(NCCCN1CCOCC1)c1cc2c([nH]c3ccccc32)c(-c2cccc(Br)c2)n1,7,4,46,13,51*,-3,30
COC(=O)C1=C(C)N(Cc2ccccc2)C(=NCc2cc(OC)c(OC)c(OC)c2)N[C@H]1CCc1ccccc1,nt,nt,nt,nt,47*,4,39
O=C(CN1C(=O)NC2(CCOc3ccccc32)C1=O)c1ccc(F)cc1 (stereo unspecified),nt,-7,-6,18,-4,nt,nt
CCN(c1ccccc1)S(=O)(=O)c1ccc(C(=O)N(CCCN(C)C)c2nc3cc4c(cc3s2)OCO4)cc1,-25,4,24,6,18,nt,nt
O=[N+]([O-])c1ccc(O)c2cccnc12,-1,-1,2,10,-32,nt,nt
COc1cc2nc(N(CCCN(C)C)C(=O)c3ccc(C(=O)c4ccccc4)cc3)sc2cc1OC,nt,-2,44,11,27,nt,nt
Cc1ccc(NC(=O)CSc2ncnc3ccccc23)cc1S(=O)(=O)N1CCOCC1,-13,8,-6,23,51*,0,34
c1ccc(C[C@H]2CN=C(Nc3ccccc3)N2CCCC2CCCCC2)cc1,nt,nt,nt,nt,48*,-1,26
CCC(NC(=O)CCC(=O)N1CCN(S(=O)(=O)c2ccc(C)cc2)CC1)c1ccc(C)cc1 (stereo unspecified),nt,-2,nt,nt,5,nt,nt
Cc1cc2oc3cc(NCCC4CCCN4C)ccc3c(=O)c2cc1C (stereo unspecified),nt,0,39,10,61*,21,47*
CN1CCN(CCCN2c3ccccc3Sc3ccc(C(F)(F)F)cc32)CC1,4,6,45,5,90*,1,98*
